{"source": "ChEMBL document CHEMBL3351942", "about": "“Rexinoids isolated from Sophora tonkinensis with a gene expression profile distinct from the synthetic rexinoid bexarotene” (J Nat Prod, 2014)", "key": {"[1]": {"biological_target": "T1, Retinoic acid receptor RXR-alpha (Homo sapiens) (UniProt P19793)", "T1 sequence (whole entry)": "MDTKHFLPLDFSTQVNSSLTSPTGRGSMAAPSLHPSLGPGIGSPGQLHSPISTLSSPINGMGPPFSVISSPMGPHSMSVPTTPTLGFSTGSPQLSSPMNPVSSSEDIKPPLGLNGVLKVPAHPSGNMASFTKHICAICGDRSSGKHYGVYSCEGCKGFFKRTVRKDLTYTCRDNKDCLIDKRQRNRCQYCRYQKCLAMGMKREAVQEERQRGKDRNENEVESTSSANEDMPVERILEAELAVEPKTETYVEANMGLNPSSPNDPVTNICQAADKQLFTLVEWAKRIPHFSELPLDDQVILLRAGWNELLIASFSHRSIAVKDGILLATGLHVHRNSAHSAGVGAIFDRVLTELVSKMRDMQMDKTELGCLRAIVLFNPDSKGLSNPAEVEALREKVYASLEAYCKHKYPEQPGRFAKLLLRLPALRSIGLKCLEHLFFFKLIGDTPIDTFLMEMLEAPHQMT", "assay": "(§1) Agonist activity at human RXR-alpha expressed in HEK293 cells coexpressing with pCMX-beta-gal after 24 to 48 hrs by luciferase reporter gene assay", "assay_type": "cell-based", "in_short": "(§2)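 HEK293 cells transfected by calcium phosphate with 60 ng pCMX-hRXR-α, 150 ng CRBPII-tk-Luc and 30 ng pCMX-β-gal plus carrier pUC18 (600 ng DNA per well). After 8 h the cells were washed and exposed to compound in medium with 10% FBS for 24−48 h. Luciferase was normalized to β-galactosidase. Triplicate or quadruplicate; representative of three independent experiments; EC50 from dose-response.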"}, "[2]": {"biological_target": "T1, Retinoic acid receptor RXR-alpha (Homo sapiens)", "assay": "Agonist activity at human RXR-alpha expressed in HEK293 cells coexpressing with pCMX-beta-gal at 10 uM after 24 to 48 hrs by luciferase reporter gene assay", "assay_type": "cell-based"}, "[3]": {"biological_target": "T2, Retinoic acid receptor RXR-alpha (Homo sapiens, UniProt P19793)", "T2 sequence (P19793 whole entry)": "T1 sequence (whole entry)", "assay": "as §1", "assay_type": "cell-based", "in_short": "as §2"}, "[4]": {"biological_target": "T1, Retinoic acid receptor RXR-alpha (Homo sapiens)", "assay": "Agonist activity at human RXR-alpha expressed in HEK293 cells coexpressing with pCMX-beta-gal at 10 uM after 24 to 48 hrs by luciferase reporter gene assay in presence of PA452 pan-antagonist", "assay_type": "cell-based", "in_short": "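RXRα reporter in HEK293: cotransfected with RXRα expression vector, luciferase reporter and pCMX-β-gal. Eight hours after transfection, cells were treated with test compound at 10 μM with or without the RXR pan-antagonist PA452 (10 μM). Luciferase was normalized to β-galactosidase. Means ± SD of three determinants; representative of three experiments; one-way ANOVA with Bonferroni's t-test.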"}, "[5]": {"biological_target": "T1, Retinoic acid receptor RXR-alpha (Homo sapiens)", "assay": "Binding affinity to RXRalpha (unknown origin) by receptor-SRC1 cofactor complex formation assay", "in_short": "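Ligand-dependent binding of RXR isotype to coactivator SRC-1 in an NR cofactor kit, detected with HRP-conjugated anti-RXR antibody at OD450. The full agonist CD3254 defined 100% and vehicle 0%. Efficacy was taken as maximum B/Bmax% and potency as EC50.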"}, "RAW264.7 [6]": {"test_system": "RAW264.7", "assay": "Activation of RXR/LXR heterodimer in mouse RAW264.7 cells assessed as increase in ABCA1 mRNA level at 1 uM by quantitative RT-PCR analysis", "assay_type": "cell-based", "in_short": "(§3)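 RAW264.7 macrophages in DMEM/10% FBS, exposed 24 h with or without LXR agonist T0901317; ABCA1 mRNA by SYBR green qRT-PCR, β-actin-normalized, fold vs vehicle; means ± SD of three determinants, one of three independent experiments; one-way ANOVA, Bonferroni.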"}, "RAW264.7 [7]": {"test_system": "RAW264.7", "assay": "Activation of RXR/LXR heterodimer in mouse RAW264.7 cells assessed as potentiation of T0901317-induced increase in ABCA1 mRNA level at 1 uM by quantitative RT-PCR analysis", "assay_type": "cell-based", "in_short": "as §3"}, "F9 [8]": {"test_system": "F9", "assay": "Activation of RXR/RAR heterodimer in mouse F9 cells assessed as increase in CYP26A1 mRNA level at 1 uM by quantitative RT-PCR analysis", "assay_type": "cell-based", "in_short": "(§4)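 F9 teratocarcinoma cells on 0.2% gelatin-coated dishes in DMEM/10% FBS; 24 h exposure with or without atRA (0.1 μM). CYP26A1 mRNA by qRT-PCR normalized to β-actin, fold vs vehicle; means ± SD of three determinants, one of three experiments; ANOVA/Bonferroni.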"}, "F9 [9]": {"test_system": "F9", "assay": "Activation of RXR/RAR heterodimer in mouse F9 cells assessed as increase in CYP26A1 mRNA level at 1 uM by quantitative RT-PCR analysis in presence of atRA", "assay_type": "cell-based", "in_short": "as §4"}, "Homo sapiens": {"species": "Homo sapiens", "assay": "Activation of RXR/VDR heterodimer in human hepatoma cells assessed as increase in CYP24A1 mRNA level at 1 uM by quantitative RT-PCR analysis", "assay_type": "cell-based", "in_short": "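HLE hepatoma cells treated 24 h with or without VD3 (0.1 μM); CYP24A1 mRNA by SYBR green qRT-PCR normalized to β-actin (delta-delta Ct), fold over vehicle; means ± SD of three determinants, representative of three experiments.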"}, "3T3-L1": {"test_system": "3T3-L1", "assay": "Activation of PPARgamma/RXR heterodimer in mouse 3T3-L1 cell assessed as induction of adipogenesis at 1 uM after 6 days by Oil red O-staining", "assay_type": "cell-based", "in_short": "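3T3-L1 cells grown to confluence, 2 days later induced 48 h with 10% FBS, 5 μg/mL insulin, 0.25 μM dexamethasone, 0.5 mM IBMX, then 48 h insulin-only medium; compounds in DMSO added to postdifferentiation medium for 4 days. Formalin-fixed (10%, 1 h, RT), stained with Oil red O, washed, visualized.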"}, "[10]": {"assay": "Activation of LXR in mouse C2C12 cells assessed as induction of lipoprotein lipase mRNA expression at 1 uM after 24 hrs by quantitative RT-PCR analysis", "assay_type": "cell-based", "in_short": "(§5)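 C2C12 myoblasts grown in DMEM/10% FBS, differentiated at confluence in 2% horse serum, medium changed every other day for 5 days; myotubes treated 24 h with or without T0901317 (1 μM). Total RNA, DNase-treated, oligo(dT) RT from 0.5 μg, SYBR green qPCR; normalized to β-actin (delta-delta Ct), fold over vehicle; mean ± SD of four determinants, one of two experiments.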"}, "[11]": {"assay": "Activation of LXR in mouse C2C12 cells assessed as induction of lipoprotein lipase mRNA expression at 1 uM after 24 hrs in presence of T0901317 by quantitative RT-PCR analysis", "assay_type": "cell-based", "in_short": "as §5"}, "[12]": {"assay": "Activation of LXR in mouse C2C12 cells assessed as induction of SREBP1 mRNA expression at 1 uM after 24 hrs in presence of T0901317 by quantitative RT-PCR analysis", "assay_type": "cell-based", "in_short": "as §5"}, "[13]": {"assay": "Activation of LXR in mouse C2C12 cells assessed as induction of FAS mRNA expression at 1 uM after 24 hrs in presence of T0901317 by quantitative RT-PCR analysis", "assay_type": "cell-based", "in_short": "as §5"}, "[14]": {"assay": "Activation of LXR in mouse C2C12 cells assessed as induction of ApoD mRNA expression at 1 uM after 24 hrs in presence of T0901317 by quantitative RT-PCR analysis", "assay_type": "cell-based", "in_short": "as §5"}, "[15]": {"assay": "Activation of LXR in mouse C2C12 cells assessed as induction of ABCA1 mRNA expression at 1 uM after 24 hrs in presence of T0901317 by quantitative RT-PCR analysis", "assay_type": "cell-based", "in_short": "as §5"}, "[16]": {"assay": "Activation of LXR in mouse C2C12 cells assessed as induction of ApoE mRNA expression at 1 uM after 24 hrs in presence of T0901317 by quantitative RT-PCR analysis", "assay_type": "cell-based", "in_short": "as §5"}, "[17]": {"biological_target": "T3, Peroxisome proliferator-activated receptor delta (Mus musculus) (UniProt P35396)", "T3 sequence (whole entry)": "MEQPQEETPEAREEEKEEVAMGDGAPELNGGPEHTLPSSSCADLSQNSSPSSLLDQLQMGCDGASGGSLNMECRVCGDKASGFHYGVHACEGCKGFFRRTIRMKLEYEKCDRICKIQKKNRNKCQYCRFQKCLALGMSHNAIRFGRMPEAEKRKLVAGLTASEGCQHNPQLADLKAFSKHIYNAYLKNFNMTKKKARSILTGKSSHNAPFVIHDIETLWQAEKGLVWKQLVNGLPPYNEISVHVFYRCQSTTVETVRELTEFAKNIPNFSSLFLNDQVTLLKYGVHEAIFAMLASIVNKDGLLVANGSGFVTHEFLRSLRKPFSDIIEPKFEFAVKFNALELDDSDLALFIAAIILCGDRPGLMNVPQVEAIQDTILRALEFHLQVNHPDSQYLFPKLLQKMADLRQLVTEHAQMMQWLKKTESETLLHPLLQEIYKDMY", "assay": "Activation of PPARdelta in mouse C2C12 cells assessed as induction of ANGPTL4 mRNA expression at 1 uM after 24 hrs by quantitative RT-PCR analysis", "assay_type": "cell-based", "in_short": "(§6)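 Differentiated C2C12 myotubes (2% horse serum, 5 days) exposed 24 h with or without PPARδ agonist GW501516 (1 μM). mRNA quantified by SYBR green real-time RT-PCR, normalized to β-actin by delta-delta Ct, and expressed as fold induction vs vehicle; means ± SD of four determinants from one of two independent experiments; one-way ANOVA with Bonferroni.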"}, "[18]": {"biological_target": "T3, Peroxisome proliferator-activated receptor delta (Mus musculus)", "assay": "Activation of PPARdelta in mouse C2C12 cells assessed as induction of FABP3 mRNA expression at 1 uM after 24 hrs by quantitative RT-PCR analysis", "assay_type": "cell-based", "in_short": "as §6"}, "[19]": {"biological_target": "T3, Peroxisome proliferator-activated receptor delta (Mus musculus)", "assay": "Activation of PPARdelta in mouse C2C12 cells assessed as induction of CPT1A mRNA expression at 1 uM after 24 hrs by quantitative RT-PCR analysis", "assay_type": "cell-based", "in_short": "as §6"}, "[20]": {"biological_target": "T3, Peroxisome proliferator-activated receptor delta (Mus musculus)", "assay": "Activation of PPARdelta in mouse C2C12 cells assessed as induction of FABP3 mRNA expression at 1 uM after 24 hrs in presence of GW501516 by quantitative RT-PCR analysis", "assay_type": "cell-based", "in_short": "as §6"}}, "note": "Calls of active or inactive are those of the source. The rule behind the calls is not given here.", "data": [{"smiles": "C=CCc1ccc(O)c(-c2ccc(O)c(CC=C)c2)c1", "values": [{"measurement": "ED50", "setting": "[1]", "value": 11.8, "unit": "µM"}]}, {"smiles": "CC(C)=CCc1cc([C@@H]2CC(=O)c3ccc(O)c(CC=C(C)C)c3O2)cc(CC=C(C)C)c1O", "values": [{"measurement": "Activity", "setting": "[2]", "value": "inactive"}]}, {"smiles": "CC/C=C\\C/C=C\\C/C=C\\C/C=C\\C/C=C\\C/C=C\\CCC(=O)O", "values": [{"measurement": "ED50", "setting": "[1]", "value": 50, "unit": "µM"}]}, {"smiles": "C=C1C(=O)O[C@H]2C[C@@H](C)[C@@H]3C=CC(=O)[C@@]3(C)[C@@H](OC(C)=O)[C@H]12", "values": [{"measurement": "ED50", "setting": "[1]", "value": 4.9, "unit": "µM"}]}, {"smiles": "CC(C)=CCc1cc([C@@H]2CC(=O)c3ccc(O)c(CC=C(C)C)c3O2)cc2c1OC(C)(C)C(O)C2", "note": "(stereo partly specified)", "values": [{"measurement": "Activity", "setting": "[1]", "value": "Dose-dependent effect"}, {"measurement": "EC50", "setting": "[3]", "value": 0.78, "unit": "µM"}, {"measurement": "Activity", "setting": "[4]", "value": "inactive"}, {"measurement": "Activity", "setting": "[5]", "value": "inactive"}]}, {"smiles": "C=C(c1ccc(C(=O)O)cc1)c1cc2c(cc1C)C(C)(C)CCC2(C)C", "values": [{"measurement": "Activity", "setting": "RAW264.7 [6]", "value": "Active"}, {"measurement": "Activity", "setting": "RAW264.7 [7]", "value": "Active"}, {"measurement": "Activity", "setting": "F9 [8]", "value": "Active"}, {"measurement": "Activity", "setting": "F9 [9]", "value": "Active"}, {"measurement": "Activity", "setting": "Homo sapiens", "value": "Active"}, {"measurement": "Activity", "setting": "3T3-L1", "value": "Active"}, {"measurement": "Activity", "setting": "[10]", "value": "inactive"}, {"measurement": "Activity", "setting": "[11]", "value": "inactive"}, {"measurement": "Activity", "setting": "[12]", "value": "Active"}, {"measurement": "Activity", "setting": "[13]", "value": "Active"}, {"measurement": "Activity", "setting": "[14]", "value": "Active"}, {"measurement": "Activity", "setting": "[15]", "value": "Active"}, {"measurement": "Activity", "setting": "[16]", "value": "Active"}, {"measurement": "Activity", "setting": "[17]", "value": "Active"}, {"measurement": "Activity", "setting": "[18]", "value": "Active"}, {"measurement": "Activity", "setting": "[19]", "value": "Active"}, {"measurement": "Activity", "setting": "[20]", "value": "Active"}]}, {"smiles": "CC(C)CCC[C@@H](C)CCC[C@@H](C)CCCC(C)CC(=O)O", "note": "(stereo partly specified)", "values": [{"measurement": "ED50", "setting": "[1]", "value": 3, "unit": "µM"}]}]}
